High-throughput results as filed in PubChem.
Runt-SMMHC FRET: inhibitors of human RUNX1 Runt domain binding to CBFb-SMMHC; Q01196+Q13951; Cerulean-Runt/Venus-CBFb-SMMHC FRET ratio 530/480, 1 h; inhibition, % at 20 µM; hit rate 0.74% among 220,000;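 active = mean inhibition across duplicate retests at 20 µM reaching about 50%, limit read from the data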;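 note: 0% = DMSO wells and 100% = wells with excess untagged CBFb-SMMHC; inhibitors lower the FRET ratio by blocking Runt binding to CBFb-SMMHC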
Target sequence (Q01196 whole entry, looked up, the tested form may be a part): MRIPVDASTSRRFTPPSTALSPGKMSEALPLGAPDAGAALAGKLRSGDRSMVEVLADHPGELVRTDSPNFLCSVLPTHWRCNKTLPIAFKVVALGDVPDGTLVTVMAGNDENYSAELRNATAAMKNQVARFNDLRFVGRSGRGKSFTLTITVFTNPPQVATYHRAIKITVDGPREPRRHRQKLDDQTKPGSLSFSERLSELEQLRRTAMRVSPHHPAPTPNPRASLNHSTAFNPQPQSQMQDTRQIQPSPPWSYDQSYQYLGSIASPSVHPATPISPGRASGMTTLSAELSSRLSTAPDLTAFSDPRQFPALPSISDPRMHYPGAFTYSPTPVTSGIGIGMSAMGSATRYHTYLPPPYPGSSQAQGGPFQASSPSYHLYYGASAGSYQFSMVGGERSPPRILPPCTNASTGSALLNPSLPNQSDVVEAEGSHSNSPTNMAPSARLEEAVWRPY
Target sequence (Q13951 whole entry, looked up, the tested form may be a part): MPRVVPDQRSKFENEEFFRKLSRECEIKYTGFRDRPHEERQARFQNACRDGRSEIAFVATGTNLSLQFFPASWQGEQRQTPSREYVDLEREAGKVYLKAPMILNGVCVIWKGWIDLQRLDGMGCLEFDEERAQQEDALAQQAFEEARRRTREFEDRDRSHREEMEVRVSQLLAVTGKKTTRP
Runt-CBFb FRET: Runt domain-CBFb interaction inhibition | Q01196+Q13951 | Cerulean-Runt/Venus-CBFb FRET ratio 530/480, 1 h | inhibition, % at 20 µM | hit rate 0.46% among 220,000 | AID 1496;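 active = inhibition over about 50% at 20 µM in the single-dose screen, limit read from the data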;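 note: 0% = DMSO wells and 100% = excess unlabeled CBFb competitor control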
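Reagent – Venus-CBFb binding partner, 100 nM · Assay system – Cerulean-tagged RUNX1 Runt domain (FRET donor) fusion protein · Input – 100 nM per protein · Incubation – two 1 h room-temperature incubations shielded from light · Measured by – FRET fluorescence · Medium – Tris buffer pH 7.5 with salts and BSA · Benchmarks – unlabeled CBFb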
CaV13 FRET inh: Disruptors of the CACNA1D IQ motif to Ca2+-dependent inactivation inhibitor domain association, primary screening, Förster resonance energy transfer in intact living …; HEK cells, CFP/YFP FRET ICDI-IQ, plate reader, 10 min; percent FRET-ratio fall versus neutral wells; inhibition, % at 12.3 µM; hit rate 0.098% among 340,000; AID 743397;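 active = mean replicate inhibition of at least 30% and at least 1% of replicates passing that level; inconclusive = only one of the two criteria is met; inactive = neither criterion is met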;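 note: 0% = median of the neutral control wells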
RanGTP-Imp inh: disruptors of Ran-importin-beta complex formation – biochemical, FRET, CFP-Ran, YFP-importin-beta, homogeneous, primary screen | cell-free CFP-Ran/YFP-importin-beta FRET ratio | inhibition, % (no concentration beside the values) | hit rate 1.1% among 300,000 | AID 2216;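 active = more than half of the replicate wells show a fall in the fluorescence ratio signal beyond about 16%, limit read from the data, passing the limit was not always enough; inconclusive = exactly half of the replicate wells pass the set limit; inactive = fewer than half of replicates pass the limit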;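 note: 0% = DMSO wells and 100% = Ran loaded with GDP instead of GTP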
Hck Nef HTS: inhibitors of human Hck kinase activated by Nef. P08631. Recombinant Hck-YEEI plus Nef, Z-Lyte FRET kinase assay. inhibition, % at 20 µM. hit rate 0.68% among 220,000. AID 463187;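 active = Hck-Nef kinase inhibition above about 50%, limit read from the data; inactive = inhibition below that limit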;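 note: 0% = DMSO with Hck plus Nef and 100% = Hck alone without Nef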
Runt-CBFb TRFRET: Runt-CBFb binding inhibition; TR-FRET RUNX1 Runt domain-CBFb binding; AID 1502; hit rate 20% among 480; inhibition, % at 20 µM; shares compounds with Runt-CBFb FRET; in the data active = inhibition above about 40%
Numbers without * were called inactive. A selection: hits, their analogues and other compounds. The true share with any hit is near 1.5%.

Screening CCC(=O)NC(=S)NNC(=O)c1ccccc1[N+](=O)[O-] returned Runt-SMMHC FRET 47.8, Runt-CBFb FRET 50.9*, CaV13 FRET inh -19.4, RanGTP-Imp inh -3.4, Hck Nef HTS 18.3 and Runt-CBFb TRFRET -19.7.
`COc1ccc(C(=O)NNC(=S)NC(=O)c2ccco2)cc1` gave Runt-SMMHC FRET -1.5, Runt-CBFb FRET 4.1, CaV13 FRET inh -4.3, RanGTP-Imp inh -3.0 and Hck Nef HTS -2.1.
For CCOC(=O)c1cc2c(=O)n3ccccc3nc2n(C)c1=NC(=O)c1c(-c2c(F)cccc2Cl)noc1C the results were CaV13 FRET inh -6.3 and RanGTP-Imp inh inconclusive.
Screening COc1ccc(CCn2c(N)c(C(=O)NCc3ccco3)c3nc4ccccc4nc32)cc1 returned Runt-SMMHC FRET 78.7*, Runt-CBFb FRET 57.7*, CaV13 FRET inh 25.2, RanGTP-Imp inh 57.6*, Hck Nef HTS 36.7 and Runt-CBFb TRFRET 25.8.
`CCC(=O)Nc1cccc(C(=O)N(Cc2ccccc2)Cc2ccccc2)c1` gave CaV13 FRET inh -5.1 and RanGTP-Imp inh -0.9.
For O=C(Nc1ccc(N2CCN(C(=O)c3cccs3)CC2)c(Cl)c1)c1cccnc1 the results were Runt-SMMHC FRET -3.0, Runt-CBFb FRET 1.0, CaV13 FRET inh -6.9, RanGTP-Imp inh 0.7 and Hck Nef HTS 18.1.
For COc1cc(/C=C(\C#N)c2nc3ccccc3[nH]2)cc(Br)c1OCc1ccc(F)cc1 the results were Runt-SMMHC FRET 106.3*, Runt-CBFb FRET 53.6*, RanGTP-Imp inh 5.2, Hck Nef HTS 3.9 and Runt-CBFb TRFRET -7.3.
O=C(c1ccccc1)c1cc2ccccc2oc1=O was read as CaV13 FRET inh -19.2 and RanGTP-Imp inh -0.9.
For COc1ccccc1NC(=O)CNC(=O)c1ccccc1 the results were Runt-SMMHC FRET -0.1, Runt-CBFb FRET 0.6, CaV13 FRET inh -5.7, RanGTP-Imp inh 2.1 and Hck Nef HTS 13.8.
`CN(C)c1cc(-c2ccccc2)nc(-c2ccccc2)n1` gave CaV13 FRET inh -19.0 and RanGTP-Imp inh -3.8.
For Cc1sc2nc(CN3CCN(c4ccc(O)cc4)CC3)[nH]c(=O)c2c1C the results were Runt-SMMHC FRET -3.5, Runt-CBFb FRET 54.0*, CaV13 FRET inh -8.0, RanGTP-Imp inh inconclusive, Hck Nef HTS -7.2 and Runt-CBFb TRFRET 62.9*.
For CCCCOC(=O)Nc1ccccc1C(N)=O the results were Runt-SMMHC FRET 116.3, Runt-CBFb FRET 51.0*, CaV13 FRET inh -3.9, RanGTP-Imp inh inconclusive, Hck Nef HTS 1.5 and Runt-CBFb TRFRET 1.5.
For CCNC(=S)NNC(=O)c1csc2c1CCCC2 the results were Runt-SMMHC FRET 1.8, Runt-CBFb FRET -2.1, CaV13 FRET inh -6.4, RanGTP-Imp inh 2.4 and Hck Nef HTS -0.3.
CCCn1c(SCC(=O)NCc2ccco2)nnc1-c1ccncc1 was read as Runt-SMMHC FRET 2.6, Runt-CBFb FRET 73.8*, CaV13 FRET inh -5.5, RanGTP-Imp inh 0.7, Hck Nef HTS 21.4 and Runt-CBFb TRFRET -1.2.
For CC(=O)N(c1ccc2oc(=O)sc2c1)S(=O)(=O)c1cccs1 the results were Runt-SMMHC FRET 63.4*, Runt-CBFb FRET 71.5*, CaV13 FRET inh -3.3, RanGTP-Imp inh 7.4, Hck Nef HTS -0.5 and Runt-CBFb TRFRET 22.0.
Screening Cc1ccc(-n2c3c(cc(C(=O)N4CCN(C)CC4)c2=O)C(=O)CC(C)(C)C3)cc1 returned Runt-SMMHC FRET -3.7, Runt-CBFb FRET -0.9, RanGTP-Imp inh 1.0 and Hck Nef HTS 2.4.
For CN(C)C=NC(=O)c1cc(C(=O)c2ccccc2Cl)c[nH]1 the results were Runt-SMMHC FRET -7.6, Runt-CBFb FRET -0.1, CaV13 FRET inh -6.2, RanGTP-Imp inh 0.9 and Hck Nef HTS -5.0.
`CCOc1ccc(CNC(=O)CCS(=O)(=O)Cc2ccccc2C)cc1OC` gave Runt-SMMHC FRET -1.2, Runt-CBFb FRET 0.4, CaV13 FRET inh -15.6, RanGTP-Imp inh -0.8 and Hck Nef HTS 5.3.
For Cc1ccc(-c2noc(CN3C(C)CCCC3C)n2)cc1 (stereo unspecified) the results were Runt-SMMHC FRET -7.5, Runt-CBFb FRET 84.0*, CaV13 FRET inh -6.6, RanGTP-Imp inh 8.8, Hck Nef HTS 12.2 and Runt-CBFb TRFRET -41.2.
COC(=O)C1(CCSC)NC(c2ccc(O)cc2)C2C(=O)N(c3ccc(F)cc3)C(=O)C21 (stereo unspecified) was read as CaV13 FRET inh -2.5 and RanGTP-Imp inh 4.7.
For COc1ccc(/C=C2\CCc3c2nc2ccccc2c3C(=O)O)cc1OC the results were Runt-SMMHC FRET 81.6, Runt-CBFb FRET 9.8, CaV13 FRET inh -11.7, RanGTP-Imp inh -25.8 and Hck Nef HTS -210.8.
Screening O=c1cc(O)c2sc(Nc3ccc(F)cc3)nc2[nH]1 returned Runt-SMMHC FRET 33.6, Runt-CBFb FRET 55.9*, CaV13 FRET inh -3.2, RanGTP-Imp inh 4.3, Hck Nef HTS 0.6 and Runt-CBFb TRFRET 5.5.
Cc1ccc(C)c(/C=N/Nc2nc3ccccc3c(=O)n2O)c1 was read as Runt-SMMHC FRET 19.0, Runt-CBFb FRET 50.7*, CaV13 FRET inh -18.6, RanGTP-Imp inh 0.4, Hck Nef HTS -7.9 and Runt-CBFb TRFRET -0.7.
O=C1CC(c2ccco2)CC(O)=C1C=NCCO (stereo unspecified) was read as Runt-SMMHC FRET -5.4, Runt-CBFb FRET 80.6*, RanGTP-Imp inh 1.1, Hck Nef HTS -0.3 and Runt-CBFb TRFRET 20.8.
CCOC(=O)c1cnc2ccc(C)cc2c1Sc1ccc(F)cc1 was read as Runt-SMMHC FRET -10.0, Runt-CBFb FRET 85.8*, CaV13 FRET inh -1.2, RanGTP-Imp inh -3.5, Hck Nef HTS -0.4 and Runt-CBFb TRFRET -47.6.
CN(C)c1nc(-c2cccs2)cc(C(F)(F)F)c1C#N was read as Runt-SMMHC FRET 92.2*, Runt-CBFb FRET 53.1*, CaV13 FRET inh -4.3, RanGTP-Imp inh 72.9*, Hck Nef HTS -0.7 and Runt-CBFb TRFRET 23.5.
O=c1cc(O)c2sc(Nc3cccc(C(F)(F)F)c3)nc2[nH]1 was read as Runt-SMMHC FRET 44.7, Runt-CBFb FRET 59.6*, CaV13 FRET inh -5.5, RanGTP-Imp inh -1.7, Hck Nef HTS 3.6 and Runt-CBFb TRFRET 29.4.
`Cn1c(=O)nc2n(Cc3ccccc3)c3ccccc3cc-2c1=O` gave Runt-SMMHC FRET 82.3*, Runt-CBFb FRET 89.9*, CaV13 FRET inh 1.5, RanGTP-Imp inh 121.4*, Hck Nef HTS 16.1 and Runt-CBFb TRFRET -52.6.
For COC(=O)c1ccccc1N/C=C1\CCc2c(c(C)nn2-c2ccccn2)C1=O the results were Runt-SMMHC FRET 63.0*, Runt-CBFb FRET 53.5*, RanGTP-Imp inh 35.9*, Hck Nef HTS 20.1 and Runt-CBFb TRFRET 50.6*.
For CC(C)NC(=O)c1cccc(Cn2cc(Cl)cn2)c1 the results were Runt-SMMHC FRET 2.0, Runt-CBFb FRET 53.6*, CaV13 FRET inh -4.4, RanGTP-Imp inh 3.7, Hck Nef HTS 1.1 and Runt-CBFb TRFRET -8.0.
